ChEMBL document CHEMBL1781959, “Synthesis and in vitro antitumor activity of substituted quinazoline and quinoxaline derivatives: search for anticancer agent” (Eur J Med Chem, 2011)

Columns and labels:
[1] = tested on: HL-60(TB); test: Growth inhibition of human HL-60(TB) cells after 48 hrs by SRB assay; assay type: functional; conditions: HL-60, 48 h
[2] = tested on: NCI-H322M; test: Growth inhibition of human NCI-H322M cells after 48 hrs by SRB assay; assay type: functional
Outline: (§1)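 NCI 60-panel five-dose assay at 0.01, 0.1, 1, 10 and 100 μM. Cells in RPMI 1640 with 5% FBS and 2 mM L-glutamine, preincubated 24 h, with time-zero plates TCA-fixed. Drug exposure 48 h at 37 °C. Read by SRB staining at 515 nm. GI50 is the concentration where [(Ti−Tz)/(C−Tz)]×100 = 50, taken from log concentration versus % growth curves.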

[3] = tested on: NCI-H460; test: Growth inhibition of human NCI-H460 cells after 48 hrs by SRB assay; assay type: functional; conditions: NCI-H460, 48 h; outline: as §1
[4] = tested on: NCI-H522; test: Growth inhibition of human NCI-H522 cells after 48 hrs by SRB assay; assay type: functional; conditions: NCI-H522, 48 h; outline: as §1
[5] = tested on: HCT-15; test: Growth inhibition of human HCT15 cells after 48 hrs by SRB assay; assay type: functional; conditions: HCT-15, 48 h; outline: as §1
[6] = tested on: HT-29; test: Growth inhibition of human HT-29 cells after 48 hrs by SRB assay; assay type: functional; conditions: HT-29, 48 h; outline: as §1
[7] = tested on: KM12; test: Growth inhibition of human KM12 cells after 48 hrs by SRB assay; assay type: functional; conditions: KM12, 48 h; outline: as §1
[8] = tested on: SW-620; test: Growth inhibition of human SW620 cells after 48 hrs by SRB assay; assay type: functional; conditions: SW-620, 48 h
Outline: (§2)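 NCI-60 panel cells grown in RPMI 1640 with 5% FBS and 2 mM L-glutamine, then seeded at 5000–40,000 cells/well by doubling time and preincubated for 24 h. Compound in DMSO was tested either at 10^-5 M alone or at 0.01–100 μM in five doses, for 48 h at 37 °C. Cells were fixed with cold TCA (10% final), stained with SRB, and read at 515 nm. GI50 was taken from % growth relative to time-zero and control wells.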

[9] = tested on: U-251; test: Growth inhibition of human U251 cells after 48 hrs by SRB assay; assay type: functional; conditions: U-251, 48 h; outline: as §2
[10] = tested on: MDA-MB-435; test: Growth inhibition of human MDA-MB-435 cells after 48 hrs by SRB assay; assay type: functional; conditions: MDA-MB-435, 48 h; outline: as §1
[11] = tested on: UACC-257; test: Growth inhibition of human UACC257 cells after 48 hrs by SRB assay; assay type: functional; conditions: UACC-257, 48 h; outline: as §2
[12] = tested on: UACC-62; test: Growth inhibition of human UACC62 cells after 48 hrs by SRB assay; assay type: functional; conditions: UACC-62, 48 h; outline: as §2
[13] = tested on: OVCAR-8; test: Growth inhibition of human OVCAR8 cells after 48 hrs by SRB assay; assay type: functional; conditions: OVCAR-8, 48 h; outline: as §1
[14] = tested on: NCI/ADR-RES; test: Growth inhibition of human NCI/ADR-RES cells after 48 hrs by SRB assay; assay type: functional; outline: as §1
[15] = tested on: SK-OV-3; test: Growth inhibition of human SKOV3 cells after 48 hrs by SRB assay; assay type: functional; conditions: SK-OV-3, 48 h; outline: as §2
[16] = tested on: ACHN; test: Growth inhibition of human ACHN cells after 48 hrs by SRB assay; assay type: functional; outline: as §1
[17] = tested on: CAKI-1; test: Growth inhibition of human Caki1 cells after 48 hrs by SRB assay; assay type: functional; conditions: CAKI-1, 48 h; outline: as §1
[18] = tested on: PC-3; test: Growth inhibition of human PC3 cells after 48 hrs by SRB assay; assay type: functional; conditions: PC-3, 48 h; outline: as §1
[19] = tested on: NCI-H322M; test: Cytotoxicity against human NCI-H322M cells after 48 hrs by SRB assay; assay type: cell-based
Outline: (§3)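 NCI-60 five-dose screen in RPMI 1640 with 5% FBS and 2 mM L-glutamine; 5000–40,000 cells/well, 24 h pre-incubation. DMSO stocks diluted to 0.01, 0.1, 1, 10 and 100 μM final; 48 h at 37 °C, 5% CO2. Fixed with TCA (10% final adherent, 16% suspension), stained with 0.4% SRB, A515. GI50, TGI and LC50 taken from time-zero, control and test absorbances.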

[20] = tested on: NCI-H23; test: Cytotoxicity against human NCI-H23 cells after 48 hrs by SRB assay; assay type: cell-based; conditions: nci-h23, 48 h; outline: as §3
[21] = tested on: NCI-H226; test: Cytotoxicity against human NCI-H226 cells after 48 hrs by SRB assay; assay type: cell-based; conditions: nci-h226, 48 h; outline: as §3
[22] = tested on: CCRF-CEM; test: Cytotoxicity against human CCRF-CEM cells after 48 hrs by SRB assay; assay type: cell-based; outline: as §3
[23] = tested on: HCT-15; test: Cytotoxicity against human HCT15 cells after 48 hrs by SRB assay; assay type: cell-based; conditions: hct-15, 48 h; outline: as §3
[24] = tested on: SW-620; test: Cytotoxicity against human SW620 cells after 48 hrs by SRB assay; assay type: cell-based; conditions: sw-620, 48 h
Outline: (§4)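 NCI-60 five-dose screen. Cells grown in RPMI 1640 with 5% FBS and 2 mM L-glutamine and pre-incubated 24 h; a time-zero plate is TCA-fixed. Drug added at 0.01, 0.1, 1, 10 and 100 µM (DMSO stock) for 48 h at 37 °C, 5% CO2. Fixed with cold TCA (10% final for adherent, 16% for suspension cells), stained with 0.4% SRB, A515. GI50, TGI and LC50 taken from dose-response curves.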

[25] = tested on: SF-268; test: Cytotoxicity against human SF268 cells after 48 hrs by SRB assay; assay type: cell-based; conditions: sf-268, 48 h; outline: as §3
[26] = tested on: SF-295; test: Cytotoxicity against human SF295 cells after 48 hrs by SRB assay; assay type: cell-based; conditions: sf-295, 48 h; outline: as §3
[27] = tested on: SNB-75; test: Cytotoxicity against human SNB75 cells after 48 hrs by SRB assay; assay type: cell-based; conditions: snb-75, 48 h; outline: as §4
[28] = tested on: SK-MEL-2; test: Cytotoxicity against human SK-MEL-2 cells after 48 hrs by SRB assay; assay type: cell-based; conditions: sk-mel-2, 48 h; outline: as §3
[29] = tested on: UACC-62; test: Cytotoxicity against human UACC62 cells after 48 hrs by SRB assay; assay type: cell-based; conditions: uacc-62, 48 h; outline: as §4
[30] = tested on: OVCAR-5; test: Cytotoxicity against human OVCAR5 cells after 48 hrs by SRB assay; assay type: cell-based; conditions: ovcar-5, 48 h; outline: as §3
[31] = tested on: OVCAR-8; test: Cytotoxicity against human OVCAR8 cells after 48 hrs by SRB assay; assay type: cell-based; conditions: ovcar-8, 48 h; outline: as §3
[32] = tested on: SK-OV-3; test: Cytotoxicity against human SKOV3 cells after 48 hrs by SRB assay; assay type: cell-based; conditions: sk-ov-3, 48 h; outline: as §3
[33] = tested on: 786-0; test: Cytotoxicity against human 786-0 cells after 48 hrs by SRB assay; assay type: cell-based; conditions: 786-0, 48 h; outline: as §3
[34] = tested on: ACHN; test: Cytotoxicity against human ACHN cells after 48 hrs by SRB assay; assay type: cell-based; outline: as §3
[35] = Cytotoxicity against human Hs 578T cells after 48 hrs by SRB assay; assay type: cell-based; outline: as §3

Q: Which results are given for `O=c1c2ccccc2nc(-c2ccco2)n1/N=C/c1ccccc1Cl`?
A: GI50 [1]: 23.8 µM; TGI [1]: > 100 µM; GI50 [2]: 4.11 µM; TGI [2]: 76.9 µM; GI50 [3]: 3.45 µM; TGI [3]: 8.41 µM; GI50 [4]: 2.14 µM; TGI [4]: 6.45 µM; GI50 [5]: 5.73 µM; TGI [5]: > 100 µM; GI50 [6]: 3.42 µM; TGI [6]: > 100 µM; GI50 [7]: 3.65 µM; TGI [7]: 25.4 µM; GI50 [8]: 4.68 µM; TGI [8]: 12.7 µM; GI50 [9]: 4.12 µM; TGI [9]: 32.3 µM; GI50 [10]: 8.23 µM; TGI [10]: 17 µM; GI50 [11]: 8.34 µM; TGI [11]: > 100 µM; GI50 [12]: 6.38 µM; TGI [12]: > 100 µM; GI50 [13]: 3.98 µM; TGI [13]: 25.8 µM; GI50 [14]: 2.45 µM; TGI [14]: 8.78 µM; GI50 [15]: 3.68 µM; TGI [15]: 14.8 µM; GI50 [16]: 3.12 µM; TGI [16]: > 100 µM; GI50 [17]: 7.99 µM; TGI [17]: 34.8 µM; GI50 [18]: 8.23 µM; TGI [18]: > 100 µM; LC50 [19]: > 100 µM; LC50 [20]: > 100 µM; LC50 [21]: > 100 µM; LC50 [22]: > 100 µM; LC50 [23]: > 100 µM; LC50 [24]: > 100 µM; LC50 [25]: > 100 µM; LC50 [26]: > 100 µM; LC50 [27]: > 100 µM; LC50 [28]: > 100 µM; LC50 [29]: > 100 µM; LC50 [30]: > 100 µM; LC50 [31]: > 100 µM; LC50 [32]: > 100 µM; LC50 [33]: > 100 µM; LC50 [34]: > 100 µM; LC50 [35]: > 100 µM
